Screening data deposited in PubChem BioAssay by several laboratories.
TMEM16A act: activates or potentiates the mouse TMEM16A chloride channel; 340,000 compounds, 0.3% hits; AID 623877; Q8BHY3; HEK293 TMEM16A/YFP-H148Q/I152L, iodide quench fluorescence; stronger effect = lower value; B-score at 10 µM;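 active = fluorescence-ratio B-score plate-corrected deviation score at least 3 library SD below zero, with starting fluorescence score within 5 deviations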;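 also: channel opened by trigger with iodide after compound preincubation; score built on the fluorescence ratio of max minus min over baseline; more negative score means more quench and so TMEM16A activation or potentiation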
CHOP inhibitor: blocks CHOP induction under ER stress; 220,000 compounds, 3.8% hits; AID 2732; CHO-K1 CHOP-promoter luciferase, tunicamycin-induced, 15-18 h; inhibition, % at 10 µM;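 active = compounds that reduced the stress-induced luciferase reporter signal by more than about 70% of percent inhibition, limit read from the data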;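 also: 0% = tunicamycin plus vehicle and 100% = wells without tunicamycin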
XBP1 UPR activ: activators of adaptive arm of unfolded protein response (XBP1) | CHO-XBP1 luciferase reporter, IRE1-XBP1 UPR activation, luminescence; percent of tunicamycin response, DMSO as zero | activation, % at 20 µM | 330,000 compounds, 0.33% hits;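 active = versus positive control, 20 µM dose yields 30% or more activation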;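 also: 100% = tunicamycin at 10 µg/mL and 0% = DMSO only wells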
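Material: CHO-XBP1 cells stably carrying IRE1-XBP1-driven luciferase reporter / Amount: 1000 cells per well / Compound: 20 µM, 1% DMSO / Times: 6 h treatment, 37 °C / Detection: luciferase luminescence / Measure: % activation of reporter signal versus tunicamycin and DMSO controls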
ANO1 block: blocks the mouse calcium-activated chloride channel TMEM16A; Q8BHY3; HEK293 TMEM16A/YFP iodide influx fluorescence, ionomycin; normalized B-score (activity score, 25-100; higher = stronger inhibition) at 10 µM; 310,000 compounds, 1.2% hits;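 active = ratio plate-corrected score three or more library SD toward inhibition, starting fluorescence score within five deviations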;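 also: score derived from kinetic fluorescence span divided by baseline fluorescence per well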
Hep lipid drop: hepatic lipid droplet formation modulation | AML12 mouse hepatocytes, oleate lipid droplets, BODIPY imaging | inhibition, % at 6.5 µM | 240,000 compounds, 0.4% hits | AID 1656;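 active = lipid droplet intensity inhibited by at least 50%, with more than 500 cells counted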
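System: AML12 hepatocytes (mouse). Probe or stimulus: oleic acid at 100 µM to induce lipid droplet formation. Times: overnight treatment with compound plus oleate. Detection: Image-based BODIPY and DAPI two-channel analysis. Evaluation: percent inhibition of filter-corrected integrated lipid droplet intensity per well.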
CHOP UPR activ: activators of apoptotic arm of unfolded protein response (CHOP); 330,000 compounds, 0.34% hits; CHO-CHOP luciferase reporter, UPR activation, luminescence; percent of tunicamycin response over DMSO baseline; activation, % at 10 µM; AID 449763;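 active = at 10 µM dose, activation of 40% or more, normalized to positive control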;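 also: 100% = tunicamycin at 10 µg/mL and 0% = DMSO alone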
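Test system: CHO CHOP reporter cells. Input: 500 CHO-CHOP cells per well. Medium: F12 with 10% FBS. Technique: luciferase luminescence. Measure: percent activation relative to tunicamycin control. Dosing: 10 µM compound, 0.5% DMSO. Timing: 16-18 h cell attachment, then 6 h compound exposure, 37 °C.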
* hit, by the source's call; i = inactive; . = not tested or not shown. An excerpt weighted towards active compounds, which were near 4.2% of everything screened.

SMILES	TMEM16A act	CHOP inhibitor	XBP1 UPR activ	ANO1 block	Hep lipid drop	CHOP UPR activ
Cc1ccc(-c2noc(CN(C(=O)c3cccc(Br)c3)C(C)C)n2)cc1	i	71*	-4	i	.	0
O=C(O)c1cccnc1Br	i	3	0	i	5	-2
CC1CC(C)(C)N2C(=O)C3(Nc4ccccc4S3)c3cccc1c32 (centres undefined)	i	91*	-2	i	18	-1
CCc1ccc(CN(C)C(=O)c2cc(COc3c(F)cccc3F)on2)cc1	-26*	53	-1	i	-5	4
O=C(COC(=O)c1cc(S(=O)(=O)N2CCCC2)ccc1O)Nc1ccc(SC(F)F)cc1	-26*	.	-2	.	.	0
NC(CCCCc1ccccc1)c1cccc2ccccc12 (centres undefined)	.	.	-3	25*	.	-2
O=C(c1ccc(Br)c(S(=O)(=O)N2CCCCC2)c1)N1CCCCC1	i	.	-7	i	-4	0
Cc1ccc(CSCCNC(=O)c2ccc(Cl)c(S(=O)(=O)N3CCOCC3)c2)cc1	i	39	-1	25*	2	0
O=C1NC(=S)/C(=C\c2ccc(-c3ccccc3Cl)o2)S1	-5.8*	69	.	i	10	.
COc1cc(-c2noc(C)c2C#Cc2ccccn2)cc(OC)c1OC	i	.	9	i	.	-1
Cc1ccc(OCC(=O)Nc2ccc(-c3nc4ncccc4o3)cc2)c(C)c1	i	84*	-2	i	10	-1
Fc1ccccc1N1CC(c2ccccc2)C(c2cccs2)=N1 (centres undefined)	i	71*	-2	i	13	1
CCCCNC(=S)Nc1ccc([N+](=O)[O-])cc1	i	18	0	100*	12	4
C/C(=N\NC(=O)c1cc(-c2cccc([N+](=O)[O-])c2)n[nH]1)c1ccccc1O	i	94*	.	i	0	.
Cc1cccc(CS(=O)(=O)c2nnc([C@H](Cc3ccccc3)NC(=O)OC(C)(C)C)o2)c1	i	115*	-7	i	.	29
O=C(/C=C/c1ccc(S(=O)(=O)N2CCOCC2)cc1)NCc1ccccc1Cl	i	-23	1	i	-2	2
Cc1ccc2cc(C#N)c(N3CCCN(S(=O)(=O)c4ccc(F)cc4)CC3)nc2c1	-9.6*	5	2	i	-22	-2
COc1cccc(CN2CCc3ccc(NC(=O)CCc4ccc(C)cc4)cc3C2)c1O	i	.	-6	25*	6	2
COc1ccc(-c2ccnc3nc(N4CCN(c5ccccc5)CC4)nn23)cc1	i	72*	4	i	16	2
COc1ccc(S(=O)(=O)N2CCCN(CC(=O)Nc3cc(NC(C)=O)ccc3OC)CC2)cc1	i	18	0	i	.	-2
O=C(c1ccc(F)cc1)c1ccc(-c2ccc(F)cc2)nc1	i	.	-2	i	-7	1
Brc1ccc(Oc2nsnc2N2CCOCC2)cc1	i	84*	-2	i	.	1
CCn1c(CNC(=O)c2cccc(C)c2)nnc1SCC(=O)Nc1nnc(C)s1	i	.	-3	i	32	0
CCOc1cc(/C=C2\N=C(SCC)SC2=O)cc([N+](=O)[O-])c1OC(C)=O	i	28	0	100*	.	1
Cc1ccc(-c2csc3ncn(-n4c(C)ccc4C)c(=O)c23)o1	i	79*	-10	i	.	-1
SMILES	TMEM16A act	CHOP inhibitor	XBP1 UPR activ	ANO1 block	Hep lipid drop	CHOP UPR activ
CCC(=O)N1CC2(CC(c3cccc(NC(=O)COc4ccc(Cl)cc4)c3)=NO2)C[C@@H]1C(N)=O (some centres undefined)	.	3	0	.	.	1
CCCCC1CCC(c2ccc(C(N)=O)cc2)CC1 (centres undefined)	i	11	0	i	-11	-1
Cc1ccc(N2C(=O)/C(=C/c3cccnc3)SC2=S)cc1	i	76*	0	i	-2	1
O=C(CC(c1ccccc1)c1ccccc1)Nc1ccc(Cl)cn1	i	78*	-3	i	-23	2
CC1(C)CC(=O)C=C(NC2CCCC(O)C2)C1 (centres undefined)	i	.	1	i	.	-1
O=c1[nH]c2ccc(Cl)cc2c(-c2ccccc2)c1CN1CCOCC1	i	-4	-1	i	.	0
CCCC[C@H](CN[C@@H](CNC)[C@H](C)CC)NCCC12CCC(CC1)C2	i	.	2	i	12	4
O=[N+]([O-])c1ccc(Cc2ccccn2)c([N+](=O)[O-])c1	i	.	3	i	.	2
C=CCOc1nc(-c2ccncc2)nc2ccccc12	i	71*	2	i	.	-1
O=C(Cn1c(COc2ccccc2)nc2ccccc21)Nc1cccc(Cl)c1	i	78*	6	i	12	1
CN(C(=O)c1ccc(NC(=O)Cc2cccc(NC(=O)C3CCCN(C(=O)C4CCCC4)C3)c2)cc1)C1CCCC1 (centres undefined)	i	.	-3	.	.	1
Nc1cc(-c2ccc(Br)cc2)nn1S(=O)(=O)c1cccc2nsnc12	i	86*	-2	i	.	1
CC(C)CCNC(=S)Nc1ccc([N+](=O)[O-])cc1	i	38	1	100*	-32	0
NC(=O)C1CCN(C(=O)C2CC(=O)N(Cc3ccccc3)C2)CC1 (centres undefined)	i	.	-2	.	.	-1
CC(C)c1ccc(-c2nc(N3CCCCCC3)nc3n[nH]c(N)c23)cc1	i	80*	2	i	-6	1
COc1ccc(C(C(=O)NC2CCCCC2)N(C(=O)CCl)c2ccc(OC)cc2)cc1 (centres undefined)	i	9	-1	i	-1	36
COc1ccccc1NS(=O)(=O)c1cc(-c2cc(C)no2)ccc1OC	i	.	-5	100*	-15	0
CC(C)c1nnc(SCC(=O)Nc2ccc3c(c2)OCCO3)n1C	i	.	-2	i	-2	-1
CCOC(=O)c1c(C2COc3ccccc3O2)csc1N (centres undefined)	i	84*	4	i	.	-2
COc1ccccc1N1CCN(C(C)C(=O)N2CC(C)OC(C)C2)CC1 (centres undefined)	i	-4	2	i	2	1
Cc1ccc(C(C)C)c(OCC(=O)NN=C2CCCC2)c1	i	39	1	i	14	0
CCc1ccc(/C=C(\C#N)C(=O)NC2CCS(=O)(=O)C2)cc1 (centres undefined)	i	.	-1	.	.	0
CCOc1ccc(/C=N/NC(=O)c2cc3c(OC)cc(OC)cc3[nH]2)cc1OC	i	.	11	i	2	3
CN(CC(=O)NCc1ccccc1Cl)S(=O)(=O)c1ccc2c(c1)n(C)c(=O)c(=O)n2C	i	.	1	i	-4	0
